# Data taken from PMC5701743 (Nature, 2017).
# Substitutions are numbered along the chain they refer to.
# Target: T1, Vrg4 (Saccharomyces cerevisiae, UniProt P40107)
# T1 sequence (P40107 1-337): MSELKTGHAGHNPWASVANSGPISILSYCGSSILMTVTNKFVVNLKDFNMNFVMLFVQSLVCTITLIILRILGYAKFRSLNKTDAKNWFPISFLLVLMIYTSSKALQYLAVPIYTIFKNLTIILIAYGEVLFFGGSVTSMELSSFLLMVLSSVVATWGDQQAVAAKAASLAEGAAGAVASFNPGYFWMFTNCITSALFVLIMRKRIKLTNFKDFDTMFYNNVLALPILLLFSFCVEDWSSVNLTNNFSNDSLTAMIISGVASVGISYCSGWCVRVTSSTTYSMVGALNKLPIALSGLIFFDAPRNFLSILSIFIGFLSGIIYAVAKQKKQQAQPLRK
# Test: not given
# Format: biochemical
# Details: internal substrate; 0.5 μM 3H-GMP outside
# Summary of the method: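 Yeast Vrg4-GFP-His was galactose-induced, IMAC-purified in DDM, and then in DM reconstituted by dilution into yeast polar lipid vesicles at 80:1 lipid:protein and dialysed. Internal substrate was loaded by six freeze-thaw cycles and 0.4 μm extrusion. 4 μg protein was added to 50 μl of 20 mM Hepes pH 7.5, 50 mM KCl, 2 mM MgSO4 with 0.5 μM 3H-GMP. Samples were filtered, washed with cold water and scintillation-counted. ≥4 repeats, mean ± S.D.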
row,Compound,Transport driven by substance inside the liposome
1,"Nc1ncnc2c1ncn2[C@@H]1O[C@H](COP(=O)(O)O)[C@@H](O)[C@H]1O [AMP, adenine monophosphate]",poor transport
2,"Nc1ccn([C@@H]2O[C@H](COP(=O)(O)O)[C@@H](O)[C@H]2O)c(=O)n1 [CMP, cytosine monophosphate]",no significant transport
3,Nc1nc2c(ncn2[C@@H]2O[C@H](COP(=O)(O)OP(=O)(O)OP(=O)(O)O)[C@@H](O)[C@H]2O)c(=O)[nH]1 [GTP],cannot be driven

# Target: GDP-mannose transporter Vrg4 (Saccharomyces cerevisiae) (UniProt P40107)
# Test: crystal structure
# Details: not given
row,Compound,stoichiometry N
1,GDP-mannose transporter Vrg4 (from UniProt P40107 1-337) (natural protein),2

# Target: T2, Vrg4 Tyr114Phe (Y114F) (Saccharomyces cerevisiae, UniProt P40107, Y114F)
# T2 sequence (P40107 1-337 Y114F): T1 sequence (P40107 1-337) with Y114F
# Test: IC50 curves, Vrg4 Tyr114Phe variant proteoliposomes
# Format: biochemical
# Details: Tyr114Phe versus wild type
# Summary of the method: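 Wild-type or mutant Vrg4 was purified in DM and reconstituted at 80:1 lipid:protein into yeast polar lipid proteoliposomes. Reconstituted protein was matched by SDS-PAGE densitometry. Liposomes were substrate-loaded by freeze-thaw and extrusion. Uptake was started by adding 4 μg protein equivalent to 50 μl buffer (20 mM Hepes pH 7.5, 50 mM KCl, 2 mM MgSO4) with 0.5 μM 3H-GMP, then filtered and counted. IC50 from curves, mean of three independent experiments, s.d.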
row,Compound,Affinity relative to wild type
1,"Nc1nc2c(ncn2[C@@H]2O[C@H](COP(=O)(O)OP(=O)(O)O[C@H]3O[C@H](CO)[C@@H](O)[C@H](O)[C@@H]3O)[C@@H](O)[C@H]2O)c(=O)[nH]1 [GDP-M, GDP-mannose]",reduced the affinity
2,"Nc1nc2c(ncn2[C@@H]2O[C@H](COP(=O)(O)O)[C@@H](O)[C@H]2O)c(=O)[nH]1 [GMP, guanine monophosphate]",reduced the affinity

# Target: T3, wild type Vrg4 (Saccharomyces cerevisiae, UniProt P40107)
# T3 sequence (P40107 1-337): T1 sequence (P40107 1-337)
# Test: Competition / IC50 of 3H-GMP uptake into wild type Vrg4 proteoliposomes
# Format: biochemical
# Details: competition assay, n=4
row,Compound,Competition of transport (recognition by the binding site)
1,"C[C@@H]1O[C@H](OP(=O)(O)OP(=O)(O)OC[C@H]2O[C@@H](n3cnc4c(=O)[nH]c(N)nc43)[C@H](O)[C@@H]2O)[C@@H](O)[C@H](O)[C@@H]1O [GDP-F, GDP-fucose]",can also compete
2,"Nc1nc2c(ncn2[C@@H]2O[C@H](COP(=O)(O)OP(=O)(O)O[C@H]3O[C@H](CO)[C@@H](O)[C@H](O)[C@@H]3O)[C@@H](O)[C@H]2O)c(=O)[nH]1 [GDP-M, GDP-mannose]",most effective competitors of transport
3,Nc1nc2c(ncn2[C@@H]2O[C@H](COP(=O)(O)OP(=O)(O)O)[C@@H](O)[C@H]2O)c(=O)[nH]1 [GDP],can also compete
4,"Nc1nc2c(ncn2[C@@H]2O[C@H](COP(=O)(O)O)[C@@H](O)[C@H]2O)c(=O)[nH]1 [GMP, guanine monophosphate]",most effective competitors of transport
5,"Nc1nc2c(ncn2[C@@H]2O[C@H](COP(=O)(O)OP(=O)(O)O[C@H]3O[C@H](CO)[C@@H](O)[C@H](O)[C@H]3O)[C@@H](O)[C@H]2O)c(=O)[nH]1 [GTP-G, GDP-glucose]",can also compete
6,O=P(O)(O)OP(=O)(O)O [Pyrophosphate],cannot inhibit
7,Nc1nc2c(ncn2[C@@H]2O[C@@H]3COP(=O)(O)O[C@H]3[C@H]2O)c(=O)[nH]1 [cyclic GMP],very poorly recognised
8,Nc1nc2c(ncn2[C@@H]2O[C@H](CO)[C@@H](O)[C@H]2O)c(=O)[nH]1 [guanosine],very poorly recognised
